Compound activity: PubChem BioAssay, several laboratories
The list is not random: actives were taken first. Their share in the collection is about 3.8%.
MPTP inh – inhibitors of mitochondrial permeability transition pore; isolated mouse mitochondria, Ca2+ swelling absorbance, 30 min; inhibition, % at 10 µM; 360,000 compounds, 1.4% hits; AID 602449;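 active = inhibition of 50% or more, scaled per plate between neutral and stimulator controls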;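 note: 0% = DMSO wells given calcium and 100% = 1 mM EGTA wells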
GPR7 antag – human neuropeptides B/W receptor 1 antagonism; GPR7-expressing cells, fluorescence antagonist assay; inhibition, % at 4.4 µM; 290,000 compounds, 1.1% hits; AID 1861; in the data active = inhibition above about 16%, passing the limit was not always enough;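 note: cells stimulated with the agonist NPW; 0% = agonist with vehicle and 100% = vehicle without agonist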
OX1R antag-1 – blocks the human orexin 1 receptor. OX1R-expressing cells, FRET antagonist read-out. 330,000 compounds, 1.8% hits. inhibition, % at 6.6 µM. AID 485270; in the data active = inhibition mostly above about 38%, no sharp cut-off; inactive = mostly below about 40%;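 note: 0% = agonist challenge alone and 100% = reference antagonist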
Target sequence (O43613 whole entry, looked up): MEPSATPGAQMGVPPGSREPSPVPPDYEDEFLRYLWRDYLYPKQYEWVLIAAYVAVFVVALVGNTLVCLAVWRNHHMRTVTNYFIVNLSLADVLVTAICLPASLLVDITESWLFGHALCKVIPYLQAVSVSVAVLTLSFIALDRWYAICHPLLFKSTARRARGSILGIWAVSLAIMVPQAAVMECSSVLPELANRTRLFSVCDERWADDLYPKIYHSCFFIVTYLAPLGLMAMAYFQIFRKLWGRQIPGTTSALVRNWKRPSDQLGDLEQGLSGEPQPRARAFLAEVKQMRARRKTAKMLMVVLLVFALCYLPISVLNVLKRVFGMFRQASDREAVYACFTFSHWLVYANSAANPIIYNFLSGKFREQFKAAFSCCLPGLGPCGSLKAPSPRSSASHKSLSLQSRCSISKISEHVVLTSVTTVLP
OX1R antag-2 – human HCRTR1 antagonism. CHO/OX1R cells, Fluo-8 calcium fluorescence, orexin A. inhibition, % at 5 µM. 330,000 compounds, 0.43% hits. AID 434989;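 active = inhibition above its plate's threshold, mean inhibition of all tested compounds on the plate plus 3 SD, cut at about 37% in these data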;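 note: 0% = orexin A challenge wells and 100% = SB-334867-A antagonist wells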
CHO parental Ca – signal in parental CHO cells, OX1R antagonist counter-screen | parental CHO-K1, ATP-induced calcium, Fluo-8 fluorescence | inhibition, % at 5.6 µM | 330,000 compounds, 0.63% hits | AID 463079;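 active = inhibition above that plate's mean sample inhibition plus 3 SD, cut at about 26% in these data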;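 note: 0% = ATP-challenged DMSO wells and 100% = DMSO wells without ATP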
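Material: parental CHO cells / Compound: single nominal dose of 5.6 µM per compound / Signal: Fluo-8 fluorescence / Replicates: singlicate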
OX1R HTRF confirm – OX1R (human) antagonism, HTRF confirmed. shares compounds with OX1R antag-1. OX1R-expressing cells, HTRF antagonist assay. inhibition, % at 6.6 µM. 1,800 compounds, 49% hits. AID 492964; in the data active = inhibition above about 55%;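 note: CHO cells expressing OX1R stimulated with orexin A at about EC80; 0% = agonist challenge alone and 100% = reference antagonist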
CHO-K1 HTRF – counter-screen for OX1R antagonists: effect in parental CHO-K1 cells. shares compounds with OX1R antag-1. HTRF counterscreen. inhibition, % at 6.6 µM. 1,800 compounds, 48% hits. AID 493232; in the data active = inhibition above about 17%;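 note: 0% = agonist challenge with vehicle and 100% = vehicle alone without agonist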
* = called active by the depositor; nt = no result shown.

SMILES	MPTP inh	GPR7 antag	OX1R antag-1	OX1R antag-2	CHO parental Ca	OX1R HTRF confirm	CHO-K1 HTRF
O=C1c2ccccc2S(=O)(=O)c2cc(C(=O)N3CCCC3)ccc21	-0.5	nt	103.7*	-21.9	-15.0	43.6	69.0*
N#C/C(=N\O)c1nc2ccccc2s1	0.8	-11.3	5.4	-3.5	-3.0	nt	nt
C[C@H]1CN([C@@H](C)CO)C(=O)CCCn2cc(nn2)CO[C@@H]1CN(C)S(=O)(=O)c1ccc(Cl)cc1	0.2	nt	nt	nt	nt	nt	nt
CCCCCNc1ncnc2c(C)[nH]nc12	1.3	nt	nt	nt	nt	nt	nt
O=C1NC(=O)/C(=C\c2ccc(Oc3ccc([N+](=O)[O-])cn3)cc2)S1	7.4	9.2	77.5*	2.5	17.2	46.3	10.0
CC1CCCN(C(=S)NC2CCCC2)C1 (configuration not stated)	-0.5	-5.6	24.2	-26.3	-6.1	nt	nt
O=C(O)C1CN(C(=O)c2cccc(Br)c2)C1	-0.1	8.4	1.8	-2.1	-11.8	nt	nt
O=c1c2c(-c3ccc([N+](=O)[O-])cc3)csc2nc2n1CCC2	1.4	-4.7	94.9*	-3.5	-30.3	39.9	48.3*
